The values that follow come from ChEMBL document CHEMBL1212900, “Falcipain inhibitors: optimization studies of the 2-pyrimidinecarbonitrile lead series” (J Med Chem, 2010).

Bounds are passed on as bounds.

Assay [1] can be described thus: Inhibition of Plasmodium falciparum falcipain-2 expressed in Escherichia coli. In a few lines: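 Recombinant E. coli-expressed, refolded enzyme at 0.25 nM in 100 mM sodium acetate pH 5.5, 500 μM CHAPS, 10 mM DTT, DMSO ≤1%. Substrate H-D-Val-Leu-Arg-AFC at 30 μM final. Inhibitor dilutions mixed with substrate, enzyme added last; fluorescence followed 1 h at room temperature. IC50 from percent activity versus concentration.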

Assay [2] is described as follows: Inhibition of Plasmodium falciparum falcipain-3 expressed in Escherichia coli. An outline of the steps: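 Refolded recombinant enzyme from E. coli, 2 nM, in 100 mM sodium acetate pH 5.5 with 500 μM CHAPS and 10 mM DTT, DMSO up to 1%. H-D-Val-Leu-Arg-AFC at 150 μM final. Reaction started by enzyme addition; fluorescence monitored 1 h at room temperature. IC50 derived from percent activity plotted against inhibitor concentration.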

For the molecule `CC(C)(C)OC(=O)NN(Cc1ccco1)c1nc(C#N)ncc1Br`, the 50% inhibitory concentration (IC50) in assay [1] turned out to be 8 nM; in assay [2], 140 nM.

Regarding `CC(C)CN(NC(=O)OC(C)(C)C)c1cncc(C#N)n1`, the IC50 in assay [1] is 59 nM; in assay [2], 1670 nM.

`CC(C)CN(NC(=O)c1ccc(-c2ccccc2)s1)c1nc(C#N)ncc1Br`: the IC50 in assay [1] came out at 6 nM; in assay [2], 549 nM. The like results for `CC(C)CN(NC(=O)c1cc(-c2ccccc2)[nH]n1)c1nc(C#N)ncc1Br` were, in that order, 3 nM and 352 nM.

`CC(C)CN(NC(=O)c1ccnc2ccccc12)c1nc(C#N)ncc1Cl`: the IC50 in assay [1] stood at 1 nM; in assay [2] it was 44 nM. Take `COc1ccc(CC(=O)NN(CC(C)C)c2nc(C#N)ncc2Br)cc1`: the results for the IC50 in assay [1] and in assay [2] were 1.5 nM and 6 nM, respectively.

With `CC(C)(C)OC(=O)NN(CC1CCCO1)c1nc(C#N)ncc1Br` (stereo not drawn), the IC50 is 14 nM in assay [1] and 112 nM in assay [2]. The corresponding values for `Cc1nc(-c2ccccc2)ncc1C(=O)NN(CC(C)C)c1nc(C#N)ncc1Br` are 2 nM and 165 nM.

Consider `CC(C)CN(NC(=O)OC(C)(C)C)c1nc(C#N)ncc1Cl`, for which the IC50 in assay [1] came to 9 nM; in assay [2], 144 nM. Regarding `COc1ccc(CC(=O)NN(CC(C)C)c2nc(C#N)ncc2Cl)cc1`, the IC50 in assay [1] was found to be 1 nM; in assay [2], 5 nM. The corresponding values for `CC(C)CN(NC(=O)C1(c2ccc(Cl)cc2)CC1)c1nc(C#N)ncc1Br` are 15 nM and 69 nM. The corresponding values for `CC(C)CN(NC(=O)c1cc(-c2ccccc2)cs1)c1nc(C#N)ncc1Br` are 3 nM and 374 nM.

Consider `CC(C)CN(NC(=O)c1cccc2c1Cc1ccccc1-2)c1nc(C#N)ncc1Br`, for which the results for the IC50 in assay [1] and in assay [2] were 4 nM and 329 nM, respectively.

As for `CC(C)CN(NC(=O)C(C)(C)c1ccccc1)c1nc(C#N)ncc1Br`, the IC50 came out at 18 nM in assay [1] and 60 nM in assay [2]. For the molecule `CC(C)CN(NC(=O)c1csc(-c2ccccc2)n1)c1nc(C#N)ncc1Cl`, the results for the IC50 in assay [1] and in assay [2] were 1.5 nM and 54 nM, respectively. The like results for `CC(C)CN(NC(=O)OC(C)(C)C)c1cc(C#N)ncn1` were, in that order, over 10000 nM and over 10000 nM.

Consider `CC(C)CN(NC(=O)c1ccc(Cc2ccccc2)cc1)c1nc(C#N)ncc1Cl`, for which the results for the IC50 in assay [1] and in assay [2] were 18 nM and 962 nM, respectively. The corresponding values for `CC(C)(C)OC(=O)NN(Cc1ccccc1)c1nc(C#N)ncc1Br` are 17 nM and 347 nM.

On to `CC(C)CN(NC(=O)c1ccc(-c2cccc(C(F)(F)F)c2)o1)c1nc(C#N)ncc1Br`, for which the results for the IC50 in assay [1] and in assay [2] were 5 nM and 97 nM, respectively. The like results for `CC(=O)N1CCC(N(NC(=O)OC(C)(C)C)c2nc(C#N)ncc2Br)CC1` were, in that order, under 0.5 nM and 33 nM. With `CC(C)CN(NC(=O)C1(c2ccccc2)CC1)c1nc(C#N)ncc1Br`, the figures for the IC50 in assay [1] and in assay [2] were 6 nM and 102 nM, respectively. With `Cc1nn(-c2ccccc2)nc1C(=O)NN(CC(C)C)c1nc(C#N)ncc1Br`, the IC50 in assay [1] amounted to 676 nM; in assay [2], 1100 nM.

Take `CC(C)CN(NC(=O)c1ccc(-c2ccccc2)o1)c1nc(C#N)ncc1Br`: the values for the IC50 in assay [1] and in assay [2] were 1 nM and 39 nM, respectively. The corresponding values for `CC(C)CN(NC(=O)c1onc2ccccc12)c1nc(C#N)ncc1Br` are 604 nM and over 10000 nM. The like results for `CC(C)CN(NC(=O)OC(C)(C)C)c1nccc(C#N)n1` were, in that order, 196 nM and 3570 nM.

In the case of `CC(C)CN(NC(=O)OC(C)(C)C)c1nc(C#N)ncc1[N+](=O)[O-]`, the concentration for half-maximal inhibition (IC50) amounted to 2 nM in assay [1] and 26 nM in assay [2].

In the case of `CC(C)(C)OC(=O)NN(CC1CC1)c1nc(C#N)ncc1Br`, the IC50 in assay [1] was 7 nM; in assay [2] it was 413 nM. Turning to `CC(C)CN(NC(=O)C(C)(C)c1ccc(Cl)cc1)c1nc(C#N)ncc1Br`, the half-maximal inhibitory concentration (IC50) in assay [1] was found to be 4 nM; in assay [2] it was 18 nM. Regarding `CC1(CN(NC(=O)OC(C)(C)C)c2nc(C#N)ncc2Br)CCCCC1`, the IC50 in assay [1] worked out at 25 nM; in assay [2] it was 121 nM. The corresponding values for `CC(C)CN(NC(=O)c1cccc(-c2ccncc2)c1)c1nc(C#N)ncc1Br` are under 0.5 nM and 15 nM.

Turning to `CC(C)CN(NC(=O)c1ccc2ccccc2n1)c1nc(C#N)ncc1Cl`, the IC50 in assay [1] is 6 nM; in assay [2], 254 nM. The like results for `CC(=O)N[C@H]1CC[C@H](N(NC(=O)OC(C)(C)C)c2nc(C#N)ncc2Br)CC1` were, in that order, 7 nM and 67 nM. `CC(C)CN(NC(=O)c1ccc(-n2cccn2)cc1)c1nc(C#N)ncc1Cl`: the IC50 was determined as 8 nM in assay [1] and 148 nM in assay [2].

As for `CC(C)CN(NC(=O)c1cc(-c2ccccc2)no1)c1nc(C#N)ncc1Br`, the figures for the IC50 in assay [1] and in assay [2] were 10 nM and 359 nM, respectively. The like results for `CC(C)CN(NC(=O)OC(C)(C)C)c1ccnc(C#N)n1` were, in that order, 60 nM and 870 nM.

With `CC(C)CN(NC(=O)C1(c2ccccc2)CCCC1)c1nc(C#N)ncc1Br`, the IC50 in assay [1] came out at 11 nM; in assay [2] it was 137 nM. `CC1CCC(N(NC(=O)OC(C)(C)C)c2nc(C#N)ncc2Br)C1` (stereo not drawn): the values for the IC50 in assay [1] and in assay [2] were 3 nM and 53 nM, respectively. The corresponding values for `CC(C)CN(NC(=O)c1cccc(-c2ccccc2)c1)c1nc(C#N)ncc1Br` are 1 nM and 37 nM.

`Cc1cc(C)c(CC(=O)NN(CC(C)C)c2nc(C#N)ncc2Br)c(C)c1`: the half-inhibitory concentration (IC50) was 1 nM in assay [1] and 21 nM in assay [2].

Turning to `CC(C)N1CCC(N(NC(=O)OC(C)(C)C)c2nc(C#N)ncc2Br)CC1`, the IC50 worked out at 902 nM in assay [1] and 5240 nM in assay [2]. The corresponding values for `Cc1cnc(C#N)nc1N(CC(C)C)NC(=O)OC(C)(C)C` are 40 nM and 1150 nM. Turning to `CC(C)CN(NC(=O)c1ccc2sccc2c1)c1nc(C#N)ncc1Br`, the IC50 in assay [1] stood at 1 nM; in assay [2] it was 154 nM. Turning to `CC(C)CN(NC(=O)OC(C)(C)C)c1nc(Cl)ncc1[N+](=O)[O-]`, the IC50 in assay [1] and in assay [2] was over 25000 nM throughout. With `Cc1c(C(=O)NN(CC(C)C)c2nc(C#N)ncc2Br)n(C)c2ccccc12`, the IC50 in assay [1] came out at 4 nM; in assay [2], 311 nM. The like results for `CC(C)CN(NC(=O)c1cnoc1-c1ccccc1)c1nc(C#N)ncc1Cl` were, in that order, 8 nM and 128 nM. As for `Cc1nc(-c2ccc3c(c2)CCO3)sc1C(=O)NN(CC(C)C)c1nc(C#N)ncc1Cl`, the IC50 came out at 3 nM in assay [1] and 950 nM in assay [2]. The like results for `CC(C)(C)OC(=O)NN(CCC1CCCC1)c1nc(C#N)ncc1Br` were, in that order, 64 nM and 504 nM.

With `CC(C)CN(NC(=O)c1ccc2occc2c1)c1nc(C#N)ncc1Br`, the IC50 is 0.7 nM in assay [1] and 69 nM in assay [2]. The like results for `CC(C)CN(NC(=O)c1c[nH]c(-c2ccccc2)n1)c1nc(C#N)ncc1Br` were, in that order, 4 nM and 146 nM. `CC(C)CN(NC(=O)Cc1ccc(F)cc1)c1nc(C#N)ncc1Br`: the results for the IC50 in assay [1] and in assay [2] were 3 nM and 4 nM, respectively. The corresponding values for `CC(C)CN(NC(=O)OC(C)(C)C)c1cccc(C#N)n1` are 609 nM and over 10000 nM. The like results for `CC(C)CN(NC(=O)c1cccc2c1-c1ccccc1C2=O)c1nc(C#N)ncc1Br` were, in that order, 2 nM and 67 nM.

In the case of `CC(C)CN(NC(=O)c1cc2cc(OCc3ccccc3)ccc2[nH]1)c1nc(C#N)ncc1Br`, the results for the IC50 in assay [1] and in assay [2] were 103 nM and 4650 nM, respectively. Turning to `CC(C)CN(NC(=O)c1ccnn1-c1ccccc1)c1nc(C#N)ncc1Cl`, the results for the IC50 in assay [1] and in assay [2] were 7 nM and 63 nM, respectively. For `Cc1c(C(=O)NN(CC(C)C)c2nc(C#N)ncc2Br)oc2ccccc12`, the IC50 amounted to 223 nM in assay [1] and 1430 nM in assay [2]. Regarding `CC(C)CN(NC(=O)c1cc(-c2cccs2)[nH]n1)c1nc(C#N)ncc1Cl`, the IC50 in assay [1] turned out to be 5 nM; in assay [2], 451 nM. Consider `CC(C)(C)OC(=O)NN(CC1CCC1)c1nc(C#N)ncc1Br`, for which the figures for the IC50 in assay [1] and in assay [2] were 3 nM and 62 nM, respectively. `CC(C)CN(NC(=O)OC(C)(C)C)c1nc(C#N)ncc1F`: the IC50 worked out at 24 nM in assay [1] and 583 nM in assay [2]. Turning to `Cc1nc2cc(C(=O)NN(CC(C)C)c3nc(C#N)ncc3Br)ccc2[nH]1`, the values for the IC50 in assay [1] and in assay [2] were 0.2 nM and 27 nM, respectively. `C[C@H]1CCC[C@H]1N(NC(=O)OC(C)(C)C)c1nc(C#N)ncc1Br` (relative stereo): the IC50 in assay [1] stood at 58 nM; in assay [2] it was 407 nM. The like results for `Cc1ccc2[nH]c(C(=O)NN(CC(C)C)c3nc(C#N)ncc3Br)cc2c1` were, in that order, 33 nM and 1530 nM. The corresponding values for `CC(C)CN(NC(=O)Cc1c(Cl)cccc1Cl)c1nc(C#N)ncc1Br` are 1 nM and 66 nM. The like results for `CC(C)CN(NC(=O)c1ccc(C(=O)c2ccccc2)cc1)c1nc(C#N)ncc1Br` were, in that order, 3 nM and 115 nM. `COCc1cnc(C#N)nc1N(CC(C)C)NC(=O)OC(C)(C)C`: the IC50 is 8400 nM in assay [1] and over 10000 nM in assay [2].

`CC(C)CN(NC(=O)c1cncc(-c2ccccc2)c1)c1nc(C#N)ncc1Br`: the 50% inhibitory concentration (IC50) in assay [1] was under 0.5 nM; in assay [2], 4 nM.

Take `CC(C)CN(NC(=O)c1cccc2cc[nH]c12)c1nc(C#N)ncc1Br`: the IC50 is 3 nM in assay [1] and 342 nM in assay [2]. Consider `CC(C)CN(NC(=O)OC(C)(C)C)c1nc(Cl)ncc1C#N`, for which the IC50 in assay [1] came to 4530 nM. In other words, the single-digit micromolar range.

What is called IC50 is the point on the concentration scale where inhibition reaches its midpoint. Read a high IC50 as lower potency.
